Experimental data taken from paper PMC3205972 (Journal of medicinal chemistry, 2009).
Like-named read-outs stand apart in the source and are kept apart here. Each block holds one molecule with its values, some of them ahead of it.

Columns and labels:
[1] = test system: Cancer Cell Lines (A549, OE21, Hs683, U373, SKMEL, B16F10); experiment: MTT colorimetric assay, mean over six cancer cell lines; type: cell-based; details: read-out: IC50 In Vitro Growth Inhibitory Values, Cancer Cell Lines, Mean ± SEM
[2] = test system: Normal Cell Lines (Wi38, WS1, NHDF); experiment: MTT colorimetric assay, mean over three normal cell lines; type: cell-based; details: read-out: IC50 In Vitro Growth Inhibitory Values, Normal Cell Lines, Mean ± SEM
[3] = test system: cancer versus normal cell lines; experiment: In vitro therapeutic ratio, cancer versus normal cell lines; type: cell-based
Procedure, shortened: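 MTT colorimetric growth assay on human cancer and normal cell lines. Cells were plated for 24 h at 10,000 to 40,000 cells/mL, depending on cell type, then cultured 72 h with or without test compound. Formazan from mitochondrial MTT reduction was read at 570 nm (reference 630 nm), in sextuplicate. The ratio compares MTT growth-inhibitory IC50 between normal and cancer cells.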

[4] = test system: SKMEL-28 melanoma cells; experiment: MTT colorimetric assay, in vitro growth inhibition; type: cell-based, human
[5] = test system: U373 GBM cells; experiment: Quantitative videomicroscopy: cell growth; type: cell-based, human; details: 5 μM, 72 h
[6] = test system: A549 NSCLC cells; experiment: Quantitative videomicroscopy: cell growth; type: cell-based, human; details: 5 μM, 72 h
[7] = test system: A549 NSCLC cells; experiment: Soft-agar colony formation, anchorage-independent culture; type: cell-based, human; details: between 0.5 (p < 0.05) and 5 (p < 0.01) μM, 38 days
[8] = test system: U373 GBM cells; experiment: Actin cytoskeleton organization by computer-assisted fluorescence microscopy; type: cell-based, human; details: 5 μM for 6 hrs
[9] = test system: U373 GBM cells; experiment: Flow cytometry, annexin V / propidium iodide staining; type: cell-based, human; details: 72 hrs
[10] = test system: healthy mice; experiment: Chronic maximal tolerated dose in healthy mice; type: in vivo, mouse; details: i.v. 5, 10, 20, 40 and 80 mg/kg once a day during 5 consecutive days; 28 days
[11] = test system: CYP3A4; details: cited from earlier work
[12] = test system: MCF-7 breast cancer cells; experiment: Flow cytometry, annexin V / propidium iodide staining; type: cell-based, human; details: 1 μM for 72 hrs, positive control
[13] = test system: glioma cells, which display resistance to proapoptotic stimuli; details: 1 μM; cited from earlier work
[14] = test system: A549 non-small-cell-lung cancer (NSCLC) cells; experiment: MTT colorimetric assay, in vitro growth inhibition; type: cell-based, human
[15] = test system: OE21 esophageal cancer cells; experiment: MTT colorimetric assay, in vitro growth inhibition; type: cell-based, human
[16] = test system: Hs683 anaplastic oligodendroglioma cells; experiment: MTT colorimetric assay, in vitro growth inhibition; type: cell-based, human
[17] = test system: U373 glioblastoma (GBM) cells; experiment: MTT colorimetric assay, in vitro growth inhibition; type: cell-based, human; details: 72 h
[18] = test system: B16F10 melanoma cells; experiment: MTT colorimetric assay, in vitro growth inhibition; type: cell-based, mouse
[19] = read-out: In Vitro IC50 Growth Inhibitory Values, SKMEL, MTT, 72 h, concentrations of up to 10 μM
[20] = read-out: In Vitro IC50 Growth Inhibitory Values, A549, MTT, 72 h, concentrations of up to 10 μM
[21] = read-out: In Vitro IC50 Growth Inhibitory Values, OE21, MTT, 72 h, concentrations of up to 10 μM
[22] = read-out: In Vitro IC50 Growth Inhibitory Values, Hs683, MTT, 72 h, concentrations of up to 10 μM
[23] = read-out: In Vitro IC50 Growth Inhibitory Values, U373, MTT, concentrations of up to 10 μM
[24] = read-out: In Vitro IC50 Growth Inhibitory Values, B16F10, MTT, 72 h, concentrations of up to 10 μM

IC50 [1]: 9 ± 1.3 µM
Compound: COc1cc2c(cc1O)[C@@H]1[C@H](O)[C@@H](O)C=C3CCN(C2)[C@H]31 [compound 18, (1S,2S,11bS,11cS)-1,2,10-triol-2,4,5,7,11b,11c-hexahydro-9-methoxy-1H-pyrrolo[3,2,1-de]phenanthridine]
IC50 [2]: 63.3 ± 7.3 µM
Therapeutic ratio ([3]; MTT IC50): 7

Compound: COC1=C[C@@H]2CCN3Cc4cc5c(cc4[C@@H]([C@H]23)[C@@H]1O)OCO5 [compound 22, (1S,3aS,12bS,12cS)-1-ol-2-methoxy-3a,4,5,7,12b,12c-hexahydro-1H-[1,3]Dioxolo[4,5-j]pyrrolo[3,2,1-de]phenanthridine]
IC50 [2]: > 99.2 µM
Therapeutic ratio ([3]; MTT IC50): > 13

Compound: c1cc2c3c(c1)-c1cc4c(cc1CN3CC2)OCO4 [compound 20, 4,5-dihydro-7H-[1,3]Dioxolo[4,5-j]pyrrolo[3,2,1-de]phenanthridine]
IC50 ([4]; Homo sapiens, SK-MEL-28, 72 h, read-out: IC50 In Vitro Growth Inhibitory Values): 20.9 ± 1.2 µM
IC50 [1]: 11.6 ± 3.4 µM
Therapeutic ratio ([3]; MTT IC50): 2

Compound: O[C@H]1[C@H]2c3cc4c(cc3CN3CCC(=C[C@@H]1O)[C@H]23)OCO4 [compound 1, (1S,2S,12bS,12cS)-1,2-Diol,2,4,5,7,12b,12c-hexahydro-1H-[1,3]dioxolo[4,5-j]pyrrolo[3,2,1-de]phenanthridine]
IC50 [2]: > 100 µM
Therapeutic ratio ([3]; MTT IC50): > 15
Therapeutic ratio ([3]; MTT IC50, listed as Lycorine): at least 15
Therapeutic ratio ([3]; MTT IC50, listed as lycorine): 15
in vitro growth inhibitory activity based on global growth rate (GGR) [5]: marked in vitro growth inhibitory activity
in vitro growth inhibitory activity based on global growth rate (GGR) [6]: marked in vitro growth inhibitory activity
colony formation on soft agar [7]: significantly impairs colony formation
levels of polymerized actin [8]: markedly increased the levels of polymerized actin
pro-apoptotic effects (AV+ cells) ([9]; 5 μM or 50 μM): did not induce pro-apoptotic effects
non-apoptotic cell death (AV-/PI+ cells) ([9]; 50 μM): induced non-apoptotic cell death
toxicity (body weight, death) [10]: no gross toxicity
CYP3A4 inhibitory activity [11]: no CYP3A4 inhibitory activity

Compound: O=C1N[C@@H]2C(=C[C@H](O)[C@@H](O)[C@H]2O)c2cc3c(c(O)c21)OCO3 [narciclasine]
pro-apoptotic effects (AV/PI staining) [12]: induced significant pro-apoptotic effects
apoptosis induction [13]: unable to induce apoptosis
CYP3A4 inhibitory activity [11]: does

Compound: C1=C2CCN3Cc4cc5c(cc4[C@H]([C@@H]4O[C@H]14)[C@@H]23)OCO5 [compound 14, (1α,2α)-3,12-didehydro-1,2-epoxy-9,10-[methylenebis(oxy)]-galanthan]
IC50 ([1]; mean of six cancer cell lines): 5.3 ± 1.2 µM
IC50 ([2]; mean of three normal cell lines): 24.9 ± 8.2 µM
Therapeutic ratio ([3]; MTT IC50): 5

Compound: O[C@H]1[C@H]2c3cc4c(cc3CN3CCC(=C[C@@H]1Cl)[C@H]23)OCO4 [compound 6, (1S,2S,12bS,12cS)-1-ol-2-Chloro-2,4,5,7,12b,12c-hexahydro-1H-[1,3]Dioxolo[4,5-j]pyrrolo[3,2,1-de]phenanthridine]
IC50 [2]: > 72.7 µM
Therapeutic ratio ([3]; MTT IC50): > 11

Compound: CC(=O)O[C@H]1[C@H]2c3cc4c(cc3CN3CCC(=C[C@@H]1OC(C)=O)[C@H]23)OCO4 [compound 3, (1S,2S,12bS,12cS)-1,2-Diol-2,4,5,7,12b,12c-hexahydro-1H-[1,3]dioxolo[4,5-j]pyrrolo[3,2,1-de]phenanthridine-1,2-diacetate]
IC50 [4, 19]: > 10 µM

Compound: CC(=O)O[C@H]1C=C2CCN3Cc4cc5c(cc4[C@H]([C@@H]1O)[C@@H]23)OCO5 [compound 5, (1S,2S,12bS,12cS)-1,2-Diol-2,4,5,7,12b,12c-hexahydro-1H-[1,3]dioxolo[4,5-j]pyrrolo[3,2,1-de]phenanthridine-2-acetate]
IC50 ([14]; Homo sapiens, A549, 72 h, read-out: IC50 In Vitro Growth Inhibitory Values): 47.6 ± 2.3 µM
IC50 ([15]; Homo sapiens, OE21, 72 h, read-out: IC50 In Vitro Growth Inhibitory Values): 77.4 ± 3.1 µM
IC50 ([16]; Homo sapiens, Hs 683, 72 h, read-out: IC50 In Vitro Growth Inhibitory Values): 43 ± 2 µM
IC50 ([17]; Homo sapiens, U373 MG, read-out: IC50 In Vitro Growth Inhibitory Values): 63.1 ± 4.1 µM
IC50 ([18]; Mus musculus, B16-F10, 72 h, read-out: IC50 In Vitro Growth Inhibitory Values): 37.1 ± 2.8 µM
IC50 [1]: 59.3 ± 8.2 µM
IC50 [2]: > 96.2 µM
Therapeutic ratio ([3]; MTT IC50): > 2

Compound: CC(=O)O[C@H]1[C@H]2c3cc4c(cc3CN3CC[C@H](C[C@@H]1OC(C)=O)[C@H]23)OCO4 [compound 9, (1S,2S,3aR,12bS,12cR)-1,2-Diol-2,3,3a,4,5,7,12b,12c-octahydro-1H-[1,3]dioxolo[4,5-j]pyrrolo[3,2,1-de]phenanthridine diacetate]
IC50 [14, 20]: > 10 µM
IC50 [15, 21]: > 10 µM
IC50 [16, 22]: > 10 µM
IC50 [17, 23]: > 10 µM
IC50 [4, 19]: > 10 µM
IC50 [18, 24]: > 10 µM

Compound: CC(=O)O[C@H]1[C@H]2c3cc4c(cc3CN3CC[C@@H](C[C@@H]1OC(C)=O)[C@H]23)OCO4 [compound 11, (1α,2β,12β)-1,2-Diol-9,10-[methylenebis(oxy)]-galanthan-diacetate]
IC50 [14, 20]: > 10 µM
IC50 [15, 21]: > 10 µM
IC50 [16, 22]: > 10 µM
IC50 [17, 23]: > 10 µM
IC50 [4, 19]: > 10 µM
IC50 [18, 24]: > 10 µM
